Source: ChEMBL document CHEMBL3108692, “Potent Targeting of the STAT3 Protein in Brain Cancer Stem Cells: A Promising Route for Treating Glioblastoma” (ACS Med Chem Lett, 2013)
Each block holds one compound with its values, some of them ahead of it. The source made the active and inactive calls. The calls are words filed in the database; no cut-off is given here.

Tests used:
[1] = biological target: T1, Signal transducer and activator of transcription 3 (Homo sapiens, UniProt P40763); assay: Competitive binding affinity to STAT3 SH2 domain (unknown origin) assessed as inhibition of interaction with FAMpYLPQTV after 15 to 30 mins by fluorescent polarization assay
T1 sequence (P40763 whole entry, the tested form may be a part): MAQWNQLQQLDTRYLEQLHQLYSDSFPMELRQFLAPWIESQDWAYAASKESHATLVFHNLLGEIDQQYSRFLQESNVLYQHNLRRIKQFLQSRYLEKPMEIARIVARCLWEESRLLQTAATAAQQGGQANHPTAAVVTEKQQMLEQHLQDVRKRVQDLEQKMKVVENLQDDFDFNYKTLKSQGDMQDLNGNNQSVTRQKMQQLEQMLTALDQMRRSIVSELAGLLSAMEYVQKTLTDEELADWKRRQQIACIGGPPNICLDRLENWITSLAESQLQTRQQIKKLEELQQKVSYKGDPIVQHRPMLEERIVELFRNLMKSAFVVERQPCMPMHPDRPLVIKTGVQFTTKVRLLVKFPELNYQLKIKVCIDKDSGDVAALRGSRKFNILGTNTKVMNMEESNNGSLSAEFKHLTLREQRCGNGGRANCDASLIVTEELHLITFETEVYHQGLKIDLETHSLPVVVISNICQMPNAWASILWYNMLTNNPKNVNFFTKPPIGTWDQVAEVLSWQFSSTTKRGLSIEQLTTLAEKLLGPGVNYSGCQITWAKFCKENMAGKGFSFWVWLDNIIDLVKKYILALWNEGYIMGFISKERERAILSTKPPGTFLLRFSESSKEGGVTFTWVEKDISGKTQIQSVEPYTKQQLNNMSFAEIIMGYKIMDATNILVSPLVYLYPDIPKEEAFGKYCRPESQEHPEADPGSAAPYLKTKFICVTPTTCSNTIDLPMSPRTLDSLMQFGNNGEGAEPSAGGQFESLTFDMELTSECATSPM

[2] = biological target: Tyrosine-protein kinase JAK1 (Homo sapiens) (UniProt P23458); assay: Inhibition of JAK1 (unknown origin) at 5 uM after 120 mins
Sequence of Tyrosine-protein kinase JAK1 (Homo sapiens) (P23458 whole entry, the tested form may be a part): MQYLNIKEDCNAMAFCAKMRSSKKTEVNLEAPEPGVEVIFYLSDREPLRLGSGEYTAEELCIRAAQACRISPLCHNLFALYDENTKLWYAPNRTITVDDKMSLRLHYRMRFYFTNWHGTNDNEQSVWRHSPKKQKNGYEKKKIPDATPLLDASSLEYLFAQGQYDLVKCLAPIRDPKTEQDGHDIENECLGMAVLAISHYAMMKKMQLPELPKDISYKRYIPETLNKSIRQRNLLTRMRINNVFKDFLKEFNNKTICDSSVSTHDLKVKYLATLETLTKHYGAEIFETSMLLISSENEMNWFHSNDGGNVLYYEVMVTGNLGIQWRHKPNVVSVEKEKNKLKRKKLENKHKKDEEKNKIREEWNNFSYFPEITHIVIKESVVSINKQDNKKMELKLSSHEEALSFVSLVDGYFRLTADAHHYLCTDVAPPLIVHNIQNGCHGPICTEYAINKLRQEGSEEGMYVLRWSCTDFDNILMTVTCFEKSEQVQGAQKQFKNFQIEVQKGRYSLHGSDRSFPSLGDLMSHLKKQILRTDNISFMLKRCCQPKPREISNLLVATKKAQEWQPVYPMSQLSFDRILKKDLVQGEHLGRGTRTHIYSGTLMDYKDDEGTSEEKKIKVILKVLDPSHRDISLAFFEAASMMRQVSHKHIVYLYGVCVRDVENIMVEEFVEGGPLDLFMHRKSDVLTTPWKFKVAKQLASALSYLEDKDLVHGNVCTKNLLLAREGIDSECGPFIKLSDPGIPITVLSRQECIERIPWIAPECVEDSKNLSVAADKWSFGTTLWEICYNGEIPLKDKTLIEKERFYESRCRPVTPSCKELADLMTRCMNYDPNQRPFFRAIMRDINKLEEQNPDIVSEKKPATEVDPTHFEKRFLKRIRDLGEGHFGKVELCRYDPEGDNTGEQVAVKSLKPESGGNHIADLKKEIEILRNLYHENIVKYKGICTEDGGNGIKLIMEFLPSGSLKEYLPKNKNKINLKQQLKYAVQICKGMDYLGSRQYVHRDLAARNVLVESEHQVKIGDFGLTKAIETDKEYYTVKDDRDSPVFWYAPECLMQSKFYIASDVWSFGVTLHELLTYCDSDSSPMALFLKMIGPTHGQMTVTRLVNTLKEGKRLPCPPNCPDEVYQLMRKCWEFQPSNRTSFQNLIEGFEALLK

[3] = cells; details: Homo sapiens, 72 h
[4] = biological target: Proto-oncogene tyrosine-protein kinase Src (Homo sapiens) (UniProt P12931); assay: Inhibition of c-Src (unknown origin) at 5 uM after 120 mins relative to control
[5] = biological target: T1, Signal transducer and activator of transcription 3; assay: Inhibition of STAT3 phosphorylation at Y705 in human 73M cells at 1 uM; format: cell-based
How it was run: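 Human 73M glioblastoma brain tumour stem cells were exposed to the inhibitor alongside the JAK2 inhibitor reference WP1066. Activated STAT3 was then read out by Western blot for STAT3 phosphorylated at Y705.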

[6] = species on record: Homo sapiens; assay: Inhibition of AKT in human 147EF cells after 6 hrs by Western blotting analysis; format: cell-based
[7] = biological target: Proto-oncogene tyrosine-protein kinase Src (Homo sapiens) (UniProt P12931); assay: Inhibition of Src in human 147EF cells after 6 hrs by Western blotting analysis; format: cell-based
[8] = Cytotoxicity against human 73M cells assessed as cell viability after 8 days by Alamar Blue assay; format: functional, cell-based; details: 192 h
[9] = species on record: Homo sapiens; assay: Induction of apoptosis in human 147EF cells assessed as PARP cleavage at 0.1 to 1 uM after 3 hrs by Western blotting analysis; format: functional, cell-based
[10] = Cytotoxicity against human 84EF cells assessed as cell viability after 3 days by Alamar Blue assay; details: 72 h
[11] = biological target: Tyrosine-protein kinase Fes/Fps (Homo sapiens) (UniProt P07332); assay: Inhibition of FES (unknown origin) SH3 domain expressed in HEK293 cells at 500 nM preincubated for 1 hr followed by compound washout measured after 30 mins by qPCR analysis; format: cell-based
[12] = species on record: Homo sapiens; assay: Inhibition of AKT phosphorylation in human 147EF cells at 0.1 to 1 uM after 3 hrs by Western blotting analysis; format: cell-based
[13] = Cytotoxicity against human 73EF cells assessed as cell viability after 3 days by Alamar Blue assay; details: 72 h
[14] = biological target: T2, Signal transducer and activator of transcription 5A (Homo sapiens, UniProt P42229); assay: Binding affinity to His-tagged STAT5 (unknown origin) by SPR spectroscopic analysis
T2 sequence (P42229 whole entry): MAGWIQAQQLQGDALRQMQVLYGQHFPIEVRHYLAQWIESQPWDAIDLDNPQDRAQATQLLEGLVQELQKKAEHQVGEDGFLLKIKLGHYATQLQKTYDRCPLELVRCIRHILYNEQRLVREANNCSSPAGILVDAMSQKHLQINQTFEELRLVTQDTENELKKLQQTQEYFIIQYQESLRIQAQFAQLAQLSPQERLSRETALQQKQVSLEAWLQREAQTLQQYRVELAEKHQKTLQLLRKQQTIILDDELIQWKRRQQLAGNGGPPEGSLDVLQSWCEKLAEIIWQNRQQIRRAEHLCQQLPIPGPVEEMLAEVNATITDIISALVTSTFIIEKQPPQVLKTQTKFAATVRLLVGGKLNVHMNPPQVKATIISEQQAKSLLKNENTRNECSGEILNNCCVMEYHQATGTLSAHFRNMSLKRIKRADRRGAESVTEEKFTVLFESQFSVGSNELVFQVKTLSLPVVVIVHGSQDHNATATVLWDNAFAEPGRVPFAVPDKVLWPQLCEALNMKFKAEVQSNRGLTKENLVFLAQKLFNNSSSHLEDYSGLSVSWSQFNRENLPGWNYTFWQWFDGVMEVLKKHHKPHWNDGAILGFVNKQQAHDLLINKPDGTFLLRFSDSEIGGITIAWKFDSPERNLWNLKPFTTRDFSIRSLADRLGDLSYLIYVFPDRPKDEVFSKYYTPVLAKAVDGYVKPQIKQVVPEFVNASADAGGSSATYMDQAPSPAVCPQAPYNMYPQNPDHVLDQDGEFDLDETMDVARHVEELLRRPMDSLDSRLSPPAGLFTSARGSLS
How it was run: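 SPR binding to STAT3 and STAT5 proteins was run at several analyte concentrations: 5.000, 1.667, 0.556 and 0.185 μM.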

[15] = biological target: Tyrosine-protein kinase Fer (Homo sapiens) (UniProt P16591); assay: Inhibition of FER (unknown origin) SH3 domain expressed in HEK293 cells at 500 nM preincubated for 1 hr followed by compound washout measured after 30 mins by qPCR analysis; format: cell-based
[16] = biological target: RAC-alpha serine/threonine-protein kinase (Homo sapiens) (UniProt P31749); assay: Inhibition of AKT1 (unknown origin) at 5 uM after 120 mins
Sequence of RAC-alpha serine/threonine-protein kinase (Homo sapiens) (P31749 whole entry): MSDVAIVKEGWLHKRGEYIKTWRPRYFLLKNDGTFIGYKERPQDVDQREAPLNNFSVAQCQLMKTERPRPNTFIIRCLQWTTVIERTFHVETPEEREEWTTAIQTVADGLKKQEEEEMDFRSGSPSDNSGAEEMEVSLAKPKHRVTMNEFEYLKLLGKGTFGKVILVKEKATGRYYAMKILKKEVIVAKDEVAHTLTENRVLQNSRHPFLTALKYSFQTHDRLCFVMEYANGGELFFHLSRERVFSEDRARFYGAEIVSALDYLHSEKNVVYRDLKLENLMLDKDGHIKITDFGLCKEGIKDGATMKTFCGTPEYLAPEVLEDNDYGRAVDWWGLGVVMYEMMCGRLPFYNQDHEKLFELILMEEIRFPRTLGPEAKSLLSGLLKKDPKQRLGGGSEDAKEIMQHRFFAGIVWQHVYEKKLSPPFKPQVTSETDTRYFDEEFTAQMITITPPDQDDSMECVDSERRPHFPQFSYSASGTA

[17] = test system: Mus musculus; assay: In vivo inhibition of STAT3 phosphorylation in tumor of NOD-SCID mouse xenografted with human BT73 cells at 10 mg/kg, ip administered as 4 days on/3 days off schedule measured 2 hrs post last dose; format: functional, organism-based; set-up: dose 10 mg/kg
How it was run: (§1)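 Mice were NOD-SCID with orthotopic BT73 human glioma xenografts. Starting on day 7, they received 10 intraperitoneal doses of 10 mg/kg or vehicle on a 4 days on/3 days off schedule. Animals were killed 2 h after the last dose and brain tumors excised. Read-outs were hematoxylin/eosin staining for tumor cellularity and immunohistochemistry for pSTAT3, Ki67 (proliferation) and TUNEL (apoptosis).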

[18] = biological target: Mitogen-activated protein kinase 3 (Homo sapiens) (UniProt P27361); assay: Inhibition of ERK1 (unknown origin) at 5 uM after 120 mins
[19] = species on record: Homo sapiens; assay: Inhibition of MAPK in human 147EF cells after 6 hrs by Western blotting analysis; format: cell-based
[20] = biological target: Platelet-derived growth factor receptor beta (Homo sapiens) (UniProt P09619); assay: Inhibition of PDGFRB (unknown origin) expressed in HEK293 cells at 500 nM preincubated for 1 hr followed by compound washout measured after 30 mins by qPCR analysis relative to control; format: cell-based
[21] = Cytotoxicity against human 67EF cells assessed as cell viability after 3 days by Alamar Blue assay; details: 72 h
[22] = test system: BT73; assay: Antitumor activity against human BT73 cells xenografted in NOD-SCID mouse assessed as induction of apoptosis in tumor at 10 mg/kg, ip administered as 4 days on/3 days off schedule measured 2 hrs post last dose by TUNEL assay; format: functional, organism-based; set-up: dose 10 mg/kg; how it was run: as §1
[23] = test system: BT73; assay: Antitumor activity against human BT73 cells xenografted in NOD-SCID mouse assessed as decrease in tumor size at 10 mg/kg, ip administered as 4 days on/3 days off schedule measured 2 hrs post last dose by hematoxylin/eosin staining; format: functional, organism-based; set-up: dose 10 mg/kg; how it was run: as §1
[24] = biological target: Epidermal growth factor receptor (Homo sapiens) (UniProt P00533); assay: Inhibition of EGFR in human 147EF cells after 6 hrs by Western blotting analysis; format: cell-based
Sequence of Epidermal growth factor receptor (Homo sapiens) (P00533 whole entry, the tested form may be a part): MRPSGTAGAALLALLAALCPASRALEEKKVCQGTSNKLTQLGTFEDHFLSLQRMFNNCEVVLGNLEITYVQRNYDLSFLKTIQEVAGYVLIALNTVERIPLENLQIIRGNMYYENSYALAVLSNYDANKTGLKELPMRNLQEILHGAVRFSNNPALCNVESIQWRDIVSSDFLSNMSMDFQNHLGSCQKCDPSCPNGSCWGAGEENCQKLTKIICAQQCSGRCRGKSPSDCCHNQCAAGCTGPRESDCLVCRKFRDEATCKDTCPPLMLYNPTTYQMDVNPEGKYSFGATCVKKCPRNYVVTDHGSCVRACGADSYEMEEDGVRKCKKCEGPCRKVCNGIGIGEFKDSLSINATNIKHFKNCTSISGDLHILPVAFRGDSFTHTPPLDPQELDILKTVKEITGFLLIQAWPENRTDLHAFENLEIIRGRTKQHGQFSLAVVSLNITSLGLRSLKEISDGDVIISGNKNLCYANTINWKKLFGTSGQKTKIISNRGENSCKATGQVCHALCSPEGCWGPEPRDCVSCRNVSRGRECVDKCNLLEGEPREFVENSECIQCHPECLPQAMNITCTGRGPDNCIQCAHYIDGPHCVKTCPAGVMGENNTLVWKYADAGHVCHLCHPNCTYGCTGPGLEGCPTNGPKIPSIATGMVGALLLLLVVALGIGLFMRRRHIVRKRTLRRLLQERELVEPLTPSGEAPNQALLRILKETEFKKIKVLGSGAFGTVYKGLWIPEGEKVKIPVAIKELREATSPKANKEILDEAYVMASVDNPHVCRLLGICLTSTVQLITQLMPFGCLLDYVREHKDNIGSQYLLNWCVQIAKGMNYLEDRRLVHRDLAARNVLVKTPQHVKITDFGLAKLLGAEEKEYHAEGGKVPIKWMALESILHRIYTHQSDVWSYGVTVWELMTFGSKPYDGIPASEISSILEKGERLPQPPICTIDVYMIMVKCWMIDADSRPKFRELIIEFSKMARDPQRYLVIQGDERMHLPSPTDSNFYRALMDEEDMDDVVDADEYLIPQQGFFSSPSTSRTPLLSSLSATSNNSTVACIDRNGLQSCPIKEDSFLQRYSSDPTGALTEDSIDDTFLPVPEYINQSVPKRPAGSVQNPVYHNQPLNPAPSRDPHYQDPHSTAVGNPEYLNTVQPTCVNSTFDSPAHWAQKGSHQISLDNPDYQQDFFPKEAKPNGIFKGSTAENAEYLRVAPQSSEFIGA

[25] = biological target: Tyrosine-protein kinase Fyn (Homo sapiens) (UniProt P06241); assay: Inhibition of FYN (unknown origin) SH3 domain expressed in HEK293 cells at 500 nM preincubated for 1 hr followed by compound washout measured after 30 mins by qPCR analysis; format: cell-based
[26] = biological target: Tyrosine-protein kinase JAK2 (Homo sapiens) (UniProt O60674); assay: Inhibition of JAK2 in human 147EF cells after 6 hrs by Western blotting analysis; format: cell-based
Sequence of Tyrosine-protein kinase JAK2 (Homo sapiens) (O60674 whole entry, the tested form may be a part): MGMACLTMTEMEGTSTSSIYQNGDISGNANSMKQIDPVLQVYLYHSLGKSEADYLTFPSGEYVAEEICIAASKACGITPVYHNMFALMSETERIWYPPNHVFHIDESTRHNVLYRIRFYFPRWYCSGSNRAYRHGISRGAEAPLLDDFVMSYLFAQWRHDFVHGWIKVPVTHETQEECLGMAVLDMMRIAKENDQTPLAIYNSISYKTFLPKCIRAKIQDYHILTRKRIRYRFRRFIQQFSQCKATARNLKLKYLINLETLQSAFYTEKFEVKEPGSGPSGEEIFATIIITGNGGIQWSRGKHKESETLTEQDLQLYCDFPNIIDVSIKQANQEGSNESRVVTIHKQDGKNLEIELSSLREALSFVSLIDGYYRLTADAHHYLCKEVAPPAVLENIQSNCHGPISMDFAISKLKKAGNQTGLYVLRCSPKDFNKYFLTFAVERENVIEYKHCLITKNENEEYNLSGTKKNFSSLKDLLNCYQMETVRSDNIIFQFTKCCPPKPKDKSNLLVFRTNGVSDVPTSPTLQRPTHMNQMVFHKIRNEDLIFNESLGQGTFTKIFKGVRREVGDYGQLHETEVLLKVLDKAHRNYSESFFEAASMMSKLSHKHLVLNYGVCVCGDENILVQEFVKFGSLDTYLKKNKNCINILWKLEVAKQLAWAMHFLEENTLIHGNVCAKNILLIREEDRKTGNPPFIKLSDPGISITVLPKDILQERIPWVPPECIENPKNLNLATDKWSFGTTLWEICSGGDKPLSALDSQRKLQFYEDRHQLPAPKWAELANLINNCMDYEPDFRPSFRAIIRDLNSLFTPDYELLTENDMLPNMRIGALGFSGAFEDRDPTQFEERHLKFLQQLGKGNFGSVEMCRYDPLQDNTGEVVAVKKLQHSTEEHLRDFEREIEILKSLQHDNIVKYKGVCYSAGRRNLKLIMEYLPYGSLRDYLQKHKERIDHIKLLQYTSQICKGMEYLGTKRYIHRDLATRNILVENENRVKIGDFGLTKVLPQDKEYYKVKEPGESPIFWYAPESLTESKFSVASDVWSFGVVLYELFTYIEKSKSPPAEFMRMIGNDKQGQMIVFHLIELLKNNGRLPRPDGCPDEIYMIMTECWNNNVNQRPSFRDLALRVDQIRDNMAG

[27] = Cytotoxicity against HF2003 cells assessed as cell viability at 5 uM after 3 days by Alamar Blue assay; format: cell-based; details: human, 72 h
How it was run: (§2)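 Normal human fetal astrocytes (healthy, non-tumor cells) were exposed to compounds at concentrations up to 5 μM, with viability as the cytotoxicity read-out.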

[28] = Cytotoxicity against human 30M cells assessed as cell viability after 8 days by Alamar Blue assay; format: functional, cell-based; details: 192 h
[29] = test system: BT73; assay: Antitumor activity against human BT73 cells xenografted in NOD-SCID mouse assessed as tumor growth inhibition by measuring downregulation of Ki67 protein expression at 10 mg/kg, ip administered as 4 days on/3 days off schedule measured 2 hrs post last dose; format: functional, organism-based; set-up: dose 10 mg/kg; how it was run: as §1
[30] = biological target: Tyrosine-protein kinase JAK2 (Homo sapiens) (UniProt O60674); assay: Inhibition of JAK2 (unknown origin) SH2 domain expressed in HEK293 cells at 500 nM preincubated for 1 hr followed by compound washout measured after 30 mins by qPCR analysis; format: cell-based
[31] = Cytotoxicity against human 30M cells assessed as cell viability after 3 days by Alamar Blue assay; details: 72 h
[32] = biological target: Tyrosine-protein kinase JAK1 (Homo sapiens) (UniProt P23458); assay: Inhibition of JAK1 (unknown origin) SH2 domain expressed in HEK293 cells at 500 nM preincubated for 1 hr followed by compound washout measured after 30 mins by qPCR analysis; format: cell-based
[33] = Cytotoxicity against HF2006 cells assessed as cell viability at 5 uM after 3 days by Alamar Blue assay; format: cell-based; details: human, 72 h; how it was run: as §2
[34] = biological target: Tyrosine-protein kinase JAK2 (Homo sapiens) (UniProt O60674); assay: Inhibition of JAK2 (unknown origin) at 5 uM after 120 mins relative to control
[35] = Cytotoxicity against human 25EF cells assessed as cell viability after 3 days by Alamar Blue assay; details: 72 h
[36] = biological target: Platelet-derived growth factor receptor beta (Homo sapiens) (UniProt P09619); assay: Inhibition of PDGFRB (unknown origin) at 10 uM by enzymatic assay
[37] = biological target: T1, Signal transducer and activator of transcription 3; assay: Inhibition of STAT3 phosphorylation at Y705 in human 147EF cells at 0.1 to 1 uM after 3 hrs by Western blotting analysis; format: cell-based

Compound: CN(CC(=O)N(Cc1ccc(C2CCCCC2)cc1)c1ccccc1)S(=O)(=O)c1c(F)c(F)c(F)c(F)c1F
inhibition [1]: inactive

Compound: CN(CC(=O)N(Cc1ccc(C2CCCCC2)cc1)c1ccc(C(=O)OCOC(=O)C(C)(C)C)cc1)S(=O)(=O)c1c(F)c(F)c(F)c(F)c1F
inhibition [1]: inactive

Compound: CN(CC(=O)N(Cc1ccc(C2CCCCC2)cc1)c1ccc(C(=O)O)c(F)c1)S(=O)(=O)c1c(F)c(F)c(F)c(F)c1F
IC50 [3]: 90 nM
IC50 [10]: 202 nM
IC50 [13]: 438 nM
IC50 [21]: 214 nM
Ki [1]: 10000 nM
IC50 [31]: 100 nM
IC50 [35]: 592 nM

Compound: CCOP(=O)(Cc1ccc(N(Cc2ccc(C3CCCCC3)cc2)C(=O)CN(C)S(=O)(=O)c2c(F)c(F)c(F)c(F)c2F)cc1)OCC
inhibition [1]: inactive

Compound: CN(CC(=O)N(Cc1ccc(C2CCCCC2)cc1)c1ccc(C(=O)O)c(O)c1)S(=O)(=O)c1c(F)c(F)c(F)c(F)c1F
Activity [9]: Active
inhibition [12]: Active
IC50 [31]: 2000 nM
inhibition [37]: Active

Compound: CCOC(=O)C(=O)Nc1ccc(N(Cc2ccc(C3CCCCC3)cc2)C(=O)CN(C)S(=O)(=O)c2c(F)c(F)c(F)c(F)c2F)cc1
inhibition [1]: inactive

Compound: CC(=O)Oc1cc(N(Cc2ccc(C3CCCCC3)cc2)C(=O)CN(C)S(=O)(=O)c2c(F)c(F)c(F)c(F)c2F)ccc1C(=O)O
inhibition [2]: inactive
IC50 [3]: 272 nM
inhibition [4]: 50%
inhibition [6]: inactive
inhibition [7]: inactive
IC50 [10]: 332 nM
IC50 [13]: 1080 nM
inhibition [16]: inactive
inhibition [18]: inactive
inhibition [19]: inactive
IC50 [21]: 436 nM
inhibition [24]: inactive
inhibition [26]: inactive
Activity [27]: Non-toxic
inhibition [1]: inactive
IC50 [31]: 100 nM
Activity [33]: Non-toxic
inhibition [34]: 50%
IC50 [35]: 1140 nM

Compound: C[C@H](NC(=O)/C(C#N)=C/c1cccc(Br)n1)c1ccccc1 [WP 1066]
IC50 [8]: 2100 nM
IC50 [28]: 1800 nM

Continued, in another order:

inhibition [2]: inactive
IC50 [3]: 66 nM
inhibition [4]: 50%
inhibition [5]: Active
inhibition [7]: inactive
inhibition [11]: inactive
Kd [14]: 464 nM
inhibition [15]: inactive
inhibition [16]: inactive
inhibition [18]: inactive
inhibition [20]: 35%
inhibition [24]: inactive
inhibition [25]: inactive
inhibition [26]: inactive
inhibition [30]: inactive
inhibition [32]: inactive
inhibition [34]: 50%
inhibition [36]: inactive
inhibition [37]: Active
Compound: CN(CC(=O)N(Cc1ccc(C2CCCCC2)cc1)c1ccc(C(=O)O)cc1)S(=O)(=O)c1c(F)c(F)c(F)c(F)c1F
inhibition [6]: inactive
IC50 [8]: 1030 nM
Activity [9]: Active
IC50 [10]: 102 nM
inhibition [12]: Active
IC50 [13]: 162 nM
inhibition [17]: Active
inhibition [19]: inactive
IC50 [21]: 106 nM
Activity [22]: Active
Activity [23]: Active
Activity [27]: Non-toxic
IC50 [28]: 430 nM
TGI [29]: Active
IC50 [31]: 100 nM
Activity [33]: Non-toxic
IC50 [35]: 234 nM

inhibition [1]: inactive
Compound: COC(=O)c1ccc(N(Cc2ccc(C3CCCCC3)cc2)C(=O)CN(C)S(=O)(=O)c2c(F)c(F)c(F)c(F)c2F)cc1

inhibition [2]: inactive
inhibition [4]: 50%
inhibition [7]: inactive
inhibition [16]: inactive
inhibition [18]: inactive
inhibition [24]: inactive
inhibition [26]: inactive
inhibition [34]: 50%
Compound: CN(CC(=O)N(Cc1ccc(C2CCCCC2)cc1)c1ccc(C(=O)NO)cc1)S(=O)(=O)c1c(F)c(F)c(F)c(F)c1F
inhibition [6]: inactive
inhibition [19]: inactive
Activity [27]: Non-toxic
Activity [33]: Non-toxic

inhibition [1]: inactive
Compound: CCOC(=O)c1ccc(N(Cc2ccc(C3CCCCC3)cc2)C(=O)CN(C)S(=O)(=O)c2c(F)c(F)c(F)c(F)c2F)cc1

inhibition [1]: inactive
Compound: CC(=O)OCOC(=O)c1ccc(N(Cc2ccc(C3CCCCC3)cc2)C(=O)CN(C)S(=O)(=O)c2c(F)c(F)c(F)c(F)c2F)cc1
